Data reported in ChEMBL document CHEMBL5724801, “EUbOPEN Chemogenomics Library - Multiplex” (2024).
Several values for one entry are separate records, joined by “and”; a condition that tells them apart may be missing. Identical values can stand only once.

System: HEK-293T
Assay: Multiplex assay against HEK293T
Assay type: toxicity, cell-based
Details: human
Outline: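 Live cells carried four stains from seeding: Hoechst33342, BioTracker Green Microtubule Cytoskeleton Dye, MitoTracker Red and Annexin V Alexa Fluor 680. They were imaged on a CQ1 microscope at 37°C and 5% CO2 after compound addition. Using CellPathfinder machine-learning gating, cells were split into Hoechst high-intensity objects or normal cells, normal cells into healthy, pyknosed or fragmented nuclei, and pyknosed cells into mitotic or apoptotic; tubulin, mitochondrial-mass and membrane-permeability phenotypes are per cents of healthy-nucleus cells.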

[1] = 12 h, 1 µM, compound concentration 1 uM
[2] = 12 h, 10 µM, compound concentration 10 uM
[3] = 24 h, 1 µM, compound concentration 1 uM
[4] = 24 h, 10 µM, compound concentration 10 uM
[5] = 48 h, 1 µM, compound concentration 1 uM
[6] = 48 h, 10 µM, compound concentration 10 uM

For `CC(N)C1CCC(C(=O)Nc2ccncc2)CC1` (stereo unspecified), the “Population Apoptotic (%)” value [1] was 7.48% and 4.2%, the “Population Fragmented Nuclei (%)” value [1] was 1.19% and 1.23% and the “Population Healthy Nuclei (%)” value [1] was 63.72% and 25.31%. The “Population Hoechst High Intensity Objects (%)” value [1] was 0.48% and 0%, the “Population Membrane Permeable-Phenotype (%)” value [1] was 0% and the “Population Mitotic Cells (%)” value [1] was 92.52% and 95.8%. For the same compound, the “Population Normal (%)” value [1] was 99.52% and 100%, the “Population Pyknosed Nuclei (%)” value [1] was 35.08% and 73.46% and the “Total Cell Count” value [1] was 421 and 162. The “Population Fragmented Nuclei (%)” value [2] was 1.2% and 1.9%, the “Population Healthy Nuclei (%)” value [2] was 60.28% and 29.75% and the “Population Hoechst High Intensity Objects (%)” value [2] was 0%. The “Population Membrane Permeable-Phenotype (%)” value [2] was 0.99% and 4.26%, the “Population Mitochondria Different-Phenotype (%)” value [2] was 27.81% and 17.02% and the “Population Mitotic Cells (%)” value [2] was 96.37% and 83.33%. For the same compound, the “Population Normal (%)” value [2] was 100%, the “Population Pyknosed Nuclei (%)” value [2] was 38.52% and 68.35% and the “Population Apoptotic (%)” value [3] was 2.15% and 8.97%. The “Population Fragmented Nuclei (%)” value [3] was 1.77% and 1.69%, the “Population Healthy Nuclei (%)” value [3] was 83.28% and 54.49% and the “Population Hoechst High Intensity Objects (%)” value [3] was 0.16% and 1.11%. For the same compound, the “Population Membrane Permeable-Phenotype (%)” value [3] was 0.97% and 3.09%, the “Population Mitochondria Different-Phenotype (%)” value [3] was 6.76% and 5.15% and the “Population Mitotic Cells (%)” value [3] was 97.85% and 91.03%. The “Population Normal (%)” value [3] was 99.84% and 98.89%, the “Population Pyknosed Nuclei (%)” value [3] was 14.95% and 43.82% and the “Population Tubulin-Different-Phenotype (%)” value [3] was 6.56% and 4.12%. For the same compound, the “Population Apoptotic (%)” value [4] was 4.95% and 13.95%, the “Population Fragmented Nuclei (%)” value [4] was 1.78% and 1.58% and the “Population Healthy Nuclei (%)” value [4] was 73.29% and 53.16%. The “Population Hoechst High Intensity Objects (%)” value [4] was 0% and 0.52%, the “Population Membrane Permeable-Phenotype (%)” value [4] was 0.19% and 2.97% and the “Population Mitochondria Different-Phenotype (%)” value [4] was 6.17% and 6.93%. The “Population Mitotic Cells (%)” value [4] was 95.05% and 86.05%, the “Population Normal (%)” value [4] was 100% and 99.48% and the “Population Pyknosed Nuclei (%)” value [4] was 24.93% and 45.26%. For the same compound, the “Population Tubulin-Different-Phenotype (%)” value [4] was 3.36% and 1.98%, the “Population Apoptotic (%)” value [5] was 7.52% and 3.77% and the “Population Fragmented Nuclei (%)” value [5] was 2.72% and 1.86%. For the same compound, the “Population Healthy Nuclei (%)” value [5] was 86.94% and 78.44%, the “Population Hoechst High Intensity Objects (%)” value [5] was 0% and 0.74% and the “Population Membrane Permeable-Phenotype (%)” value [5] was 3.76% and 2.84%. The “Population Mitochondria Different-Phenotype (%)” value [5] was 10.11% and 9.95%, the “Population Mitotic Cells (%)” value [5] was 92.48% and 96.23% and the “Population Normal (%)” value [5] was 100% and 99.26%. For the same compound, the “Population Pyknosed Nuclei (%)” value [5] was 10.34% and 19.7%, the “Population Fragmented Nuclei (%)” value [6] was 1.32% and 1.83% and the “Population Healthy Nuclei (%)” value [6] was 88.05% and 71.1%. For the same compound, the “Population Hoechst High Intensity Objects (%)” value [6] was 0% and 0.91%, the “Population Membrane Permeable-Phenotype (%)” value [6] was 2.25% and 0.65% and the “Population Mitochondria Different-Phenotype (%)” value [6] was 9.07% and 6.45%. For the same compound, the “Population Mitotic Cells (%)” value [6] was 96.89% and 81.36%, the “Population Normal (%)” value [6] was 100% and 99.09% and the “Population Pyknosed Nuclei (%)” value [6] was 10.63% and 27.06%. For the same compound, the “Population Tubulin-Different-Phenotype (%)” value [6] was 0.3% and 9.68%.

For `Cn1cc(C(=O)OCC2CCN(CCNS(C)(=O)=O)CC2)c2ccccc21`, the “Population Apoptotic (%)” value [1] was 39% and 56%, the “Population Fragmented Nuclei (%)” value [1] was 5% and 9% and the “Population Healthy Nuclei (%)” value [1] was 83% and 76%. For the same compound, the “Population Hoechst High Intensity Objects (%)” value [1] was 7% and 8%, the “Population Membrane Permeable-Phenotype (%)” value [1] was 0% and the “Population Mitochondria Different-Phenotype (%)” value [1] was 35% and 62%. For the same compound, the “Population Mitotic Cells (%)” value [1] was 60% and 43%, the “Population Normal (%)” value [1] was 92% and 91% and the “Population Pyknosed Nuclei (%)” value [1] was 10% and 14%. For the same compound, the “Population Tubulin-Different-Phenotype (%)” value [1] was 22% and 28%, the “Total Cell Count” value [1] was 466 and 248 and the “Population Apoptotic (%)” value [2] was 47% and 43%. The “Population Fragmented Nuclei (%)” value [2] was 10%, the “Population Healthy Nuclei (%)” value [2] was 73% and 71% and the “Population Hoechst High Intensity Objects (%)” value [2] was 6% and 10%. The “Population Membrane Permeable-Phenotype (%)” value [2] was 0%, the “Population Mitochondria Different-Phenotype (%)” value [2] was 55% and 73% and the “Population Mitotic Cells (%)” value [2] was 52% and 56%. The “Population Normal (%)” value [2] was 93% and 89%, the “Population Pyknosed Nuclei (%)” value [2] was 15% and 18% and the “Population Tubulin-Different-Phenotype (%)” value [2] was 53% and 47%. For the same compound, the “Total Cell Count” value [2] was 479 and 393, the “Population Apoptotic (%)” value [3] was 29% and 48% and the “Population Fragmented Nuclei (%)” value [3] was 6% and 12%. The “Population Healthy Nuclei (%)” value [3] was 82% and 76%, the “Population Hoechst High Intensity Objects (%)” value [3] was 4% and 5% and the “Population Membrane Permeable-Phenotype (%)” value [3] was 1% and 0%. The “Population Mitochondria Different-Phenotype (%)” value [3] was 21% and 42%, the “Population Mitotic Cells (%)” value [3] was 70% and 51% and the “Population Normal (%)” value [3] was 95% and 94%. The “Population Pyknosed Nuclei (%)” value [3] was 10%, the “Population Tubulin-Different-Phenotype (%)” value [3] was 16% and 17% and the “Total Cell Count” value [3] was 650 and 283. For the same compound, the “Population Apoptotic (%)” value [4] was 35% and 48%, the “Population Fragmented Nuclei (%)” value [4] was 11% and 10% and the “Population Healthy Nuclei (%)” value [4] was 74% and 79%. The “Population Hoechst High Intensity Objects (%)” value [4] was 5% and 6%, the “Population Membrane Permeable-Phenotype (%)” value [4] was 1% and 0% and the “Population Mitochondria Different-Phenotype (%)” value [4] was 43% and 56%. For the same compound, the “Population Mitotic Cells (%)” value [4] was 64% and 51%, the “Population Normal (%)” value [4] was 94% and 93% and the “Population Pyknosed Nuclei (%)” value [4] was 13% and 9%. For the same compound, the “Population Tubulin-Different-Phenotype (%)” value [4] was 50% and 37%, the “Total Cell Count” value [4] was 587 and 491 and the “Population Apoptotic (%)” value [5] was 25% and 44%. The “Population Fragmented Nuclei (%)” value [5] was 12% and 11%, the “Population Healthy Nuclei (%)” value [5] was 78% and 82% and the “Population Hoechst High Intensity Objects (%)” value [5] was 3% and 4%. The “Population Membrane Permeable-Phenotype (%)” value [5] was 1% and 3%, the “Population Mitochondria Different-Phenotype (%)” value [5] was 12% and 23% and the “Population Mitotic Cells (%)” value [5] was 74% and 55%. For the same compound, the “Population Normal (%)” value [5] was 96% and 95%, the “Population Pyknosed Nuclei (%)” value [5] was 8% and 6% and the “Population Tubulin-Different-Phenotype (%)” value [5] was 10% and 11%. The “Total Cell Count” value [5] was 1090 and 490, the “Population Apoptotic (%)” value [6] was 38% and the “Population Fragmented Nuclei (%)” value [6] was 16% and 13%. For the same compound, the “Population Healthy Nuclei (%)” value [6] was 77% and 79%, the “Population Hoechst High Intensity Objects (%)” value [6] was 6% and 4% and the “Population Membrane Permeable-Phenotype (%)” value [6] was 1% and 0%. The “Population Mitochondria Different-Phenotype (%)” value [6] was 31% and 37%, the “Population Mitotic Cells (%)” value [6] was 61% and the “Population Normal (%)” value [6] was 93% and 95%. The “Population Pyknosed Nuclei (%)” value [6] was 6%, the “Population Tubulin-Different-Phenotype (%)” value [6] was 28% and 26% and the “Total Cell Count” value [6] was 883 and 758.
